Source: ChEMBL document CHEMBL1158182, “Antifungal activity of chalcones: a mechanistic study using various yeast strains” (Eur J Med Chem, 2008)

Tests used:
Format in all cases: functional
[1] = test system: Saccharomyces cerevisiae; test: Antifungal activity against haploid Saccharomyces cerevisiae 1S by agar dilution method
Method in brief: (§1)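 S. cerevisiae and K. lactis strains were tested by agar dilution on rich YPD agar at 30 °C. Compound stocks in 96% EtOH were added to the medium to give […]. Cells were suspended in water, serially diluted to 10^9–10^3 cells/ml, and plated with a metal replicator. MIC was read from growth.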

[2] = test system: Saccharomyces cerevisiae; test: Antifungal activity against haploid Saccharomyces cerevisiae 1169 by agar dilution method; method in brief: as §1
[3] = test system: Saccharomyces cerevisiae; test: Antifungal activity against haploid Saccharomyces cerevisiae 2180 by agar dilution method; method in brief: as §1
[4] = test system: Saccharomyces cerevisiae; test: Antifungal activity against diploid Saccharomyces cerevisiae 1a by agar dilution method; method in brief: as §1
[5] = test system: Saccharomyces cerevisiae; test: Antifungal activity against diploid Saccharomyces cerevisiae 29a by agar dilution method; method in brief: as §1
[6] = test system: Saccharomyces cerevisiae; test: Antifungal activity against haploid Saccharomyces cerevisiae Sigma 1278b by agar dilution method; method in brief: as §1
[7] = test system: Saccharomyces cerevisiae; test: Antifungal activity against haploid Saccharomyces cerevisiae FY4 by agar dilution method; method in brief: as §1
[8] = test system: Saccharomyces cerevisiae; test: Antifungal activity against haploid Saccharomyces cerevisiae 10560-6B by agar dilution method; method in brief: as §1
[9] = test system: Saccharomyces cerevisiae; test: Antifungal activity against haploid Saccharomyces cerevisiae YSH1170 by agar dilution method; method in brief: as §1
[10] = test system: Saccharomyces cerevisiae; test: Antifungal activity against haploid Saccharomyces cerevisiae YSH1171 by agar dilution method; method in brief: as §1
[11] = test system: Ogataea angusta; test: Antifungal activity against Hansenula polymorpha WT1 with ade1 ura3 genotype by agar dilution method
Method in brief: (§2)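 H. polymorpha strains were tested by agar dilution on rich YPD agar at 37 °C. Compound stocks in 96% EtOH were mixed into the medium to give […]. Cells were suspended in water, serially diluted to 10^9, 10^7, 10^5 and 10^3 cells/ml, and applied to the agar with a metal replicator. MIC was read from growth.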

[12] = test system: Ogataea angusta; test: Antifungal activity against Hansenula polymorpha WT2 with ade1 met6 genotype by agar dilution method; method in brief: as §2
[13] = test system: Ogataea angusta; test: Antifungal activity against Hansenula polymorpha CD1 with ade1 leu2 cds1 genotype by agar dilution method; method in brief: as §2
[14] = test system: Ogataea angusta; test: Antifungal activity against Hansenula polymorpha CD2 with ade1 leu2 cds2 genotype by agar dilution method; method in brief: as §2
[15] = test system: Ogataea angusta; test: Antifungal activity against Hansenula polymorpha CD3 with ade1 leu2 cds3 genotype by agar dilution method; method in brief: as §2
[16] = test system: Ogataea angusta; test: Antifungal activity against Hansenula polymorpha 2a with arg1 leu2 ura3 cys1 genotype by agar dilution method; method in brief: as §2
[17] = test system: Ogataea angusta; test: Antifungal activity against Hansenula polymorpha 2b with arg1 ade1 leu2 genotype by agar dilution method; method in brief: as §2
[18] = test system: Ogataea angusta; test: Antifungal activity against Hansenula polymorpha D22 with arg1/arg1 ade1/ADE1 leu2/leu2 URA3/ura3 CYS1/cys1 genotype by agar dilution method; method in brief: as §2
[19] = test system: Ogataea angusta; test: Antifungal activity against Hansenula polymorpha M2 with met2 genotype by agar dilution method; method in brief: as §2
[20] = test system: Ogataea angusta; test: Antifungal activity against Hansenula polymorpha MC1 with met2 cys1 genotype by agar dilution method; method in brief: as §2
[21] = test system: Ogataea angusta; test: Antifungal activity against Hansenula polymorpha AS1 with arg1 gsh2delta genotype by agar dilution method; method in brief: as §2
[22] = test system: Ogataea angusta; test: Antifungal activity against Hansenula polymorpha M4 with met4 genotype by agar dilution method; method in brief: as §2
[23] = test system: Ogataea angusta; test: Antifungal activity against Hansenula polymorpha AU05 with ade3 ura3 genotype by agar dilution method; method in brief: as §2
[24] = test system: Ogataea angusta; test: Antifungal activity against Hansenula polymorpha R3 with rgh3 genotype by agar dilution method; method in brief: as §2
[25] = test system: Ogataea angusta; test: Antifungal activity against Hansenula polymorpha CRD2 with leu2 CDR2 genotype by agar dilution method; method in brief: as §2
[26] = test system: Kluyveromyces lactis; test: Antifungal activity against Kluyveromyces lactis 2-18B with MATalpha metA1 ura3 leu2 genotype by agar dilution method; method in brief: as §1
[27] = test system: Kluyveromyces lactis; test: Antifungal activity against Kluyveromyces lactis 1-6A with MATalpha uraA lys arg genotype by agar dilution method; method in brief: as §1
[28] = test system: Kluyveromyces lactis; test: Antifungal activity against Kluyveromyces lactis 2-19B with MATalpha ura lys arg genotype by agar dilution method; method in brief: as §1

Measured: MIC

O=C(/C=C/c1ccc(O)c(O)c1)c1ccc(Cl)cc1
> 40 µg/mL: all assays above

O=C(/C=C/c1ccc([N+](=O)[O-])cc1)c1ccc(Cl)cc1
> 40 µg/mL: all assays above

O=C(/C=C/c1ccc(O)cc1)c1ccccc1 [4-HYDROXYCHALCONE]
> 40 µg/mL: all assays above

COc1cc(/C=C/C(=O)c2ccc(Cl)cc2)cc(OC)c1O
> 40 µg/mL: all assays above

CC(=O)Nc1ccc(/C=C/C(=O)c2ccc(Cl)cc2)cc1
> 40 µg/mL: all assays above

COc1cccc(/C=C/C(=O)c2ccc(Cl)cc2)c1
> 40 µg/mL: all assays above

O=C(/C=C/C=C/c1ccccc1)c1ccc(Cl)cc1
> 40 µg/mL: all assays above
